Measured values published in article PMC7913687 (Nucleic Acids Research, 2021).

Columns and labels:
[1] = system: t^6A formation by TsaC, TsaB, TsaD and TsaE; assay: In vitro HPLC assay for t^6A formation, overall; type: biochemical, Escherichia coli; details: for Km: read-out: Km, overall reaction, apparent, amino acid as variable substrate; for k cat, overall reaction: named ligand as variable substrate
[2] = system: aspartate and ornithine transcarbamoylases; details: cited from earlier work
[3] = biological target: overall reaction (TsaC, TsaB, TsaD and TsaE) (Escherichia coli, UniProt P05852+P45748); assay: Inhibition of t6A formation in the full TsaBCDE reaction; type: biochemical; details: read-out: IC50 (μM) Overall reaction
Summary of the method: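 Full reaction: 50 mM MOPS pH 7.5, 20 mM NaHCO3, 25 mM KCl, 1 mM ATP, L-Thr (0.6 mM per footnote; 1 mM in text), 10 μM unmodified E. coli tRNALys, 1 μM each TsaB/C/D/E. Variable test compound; ATP-started; 23 °C, 5 min; EDTA quench, G-50 desalting, nuclease P1/alkaline phosphatase digest. Isocratic C18 HPLC quantifies t6A at 260 nm. IC50 from near-initial rates.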

[4] = biological target: EcTsaBDE (Escherichia coli, UniProt P05852); assay: Isolated second step of t^6A formation; type: biochemical
[5] = biological target: T1, TsaC (Escherichia coli, UniProt P45748); assay: TsaC reaction; type: biochemical; details: named ligand as variable substrate
T1 sequence (P45748 1-190): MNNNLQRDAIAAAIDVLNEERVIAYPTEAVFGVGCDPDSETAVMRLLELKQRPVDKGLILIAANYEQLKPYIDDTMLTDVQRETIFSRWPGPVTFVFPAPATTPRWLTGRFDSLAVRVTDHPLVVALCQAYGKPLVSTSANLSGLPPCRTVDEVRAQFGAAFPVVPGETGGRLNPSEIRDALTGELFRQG
Summary of the method: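 Enzyme, with the other components and any inhibitor, preincubated 2 min at 23°C, then started with ATP. After 1 min at 23°C, injected directly onto C18 HPLC (isocratic 50 mM potassium phosphate pH 6, 1% acetonitrile). TC-AMP read by UV at 260 nm. […], measured near initial rates.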

[6] = system: EcTsaBDE complex; details: read-out: Km for TsaE-catalyzed ATPase activity; cited from earlier work
[7] = system: C[C@@H](O)[C@H](N)C(=O)O; assay: purified protein, by the assay type; details: pH 6.0; 23.0 °C
[8] = system: Nc1ncnc2c1ncn2[C@@H]1O[C@H](COP(=O)(O)OP(=O)(O)OP(=O)(O)O)[C@@H](O)[C@H]1O; assay: purified protein, by the assay type; details: pH 6.0; 23.0 °C
[9] = biological target: Escherichia coli TsaBD heterodimer, preformed from fluorescently labelled His6-TsaD and unlabelled TsaB (Escherichia coli) (UniProt P05852); assay: MST
Sequence of Escherichia coli TsaBD heterodimer, preformed from fluorescently labelled His6-TsaD and unlabelled TsaB (Escherichia coli) (P05852 whole entry, chain 1 of 2): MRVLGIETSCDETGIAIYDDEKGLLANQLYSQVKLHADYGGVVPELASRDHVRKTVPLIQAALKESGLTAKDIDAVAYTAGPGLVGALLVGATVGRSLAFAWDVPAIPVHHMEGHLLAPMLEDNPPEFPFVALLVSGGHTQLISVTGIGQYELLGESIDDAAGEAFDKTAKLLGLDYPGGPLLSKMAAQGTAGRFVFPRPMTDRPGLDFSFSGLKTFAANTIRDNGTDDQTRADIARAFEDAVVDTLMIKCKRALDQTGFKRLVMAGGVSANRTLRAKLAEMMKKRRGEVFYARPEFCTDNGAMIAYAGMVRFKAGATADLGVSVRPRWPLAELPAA
Sequence of Escherichia coli TsaBD heterodimer, preformed from fluorescently labelled His6-TsaD and unlabelled TsaB (Escherichia coli) (P76256 whole entry, chain 2 of 2, further chain): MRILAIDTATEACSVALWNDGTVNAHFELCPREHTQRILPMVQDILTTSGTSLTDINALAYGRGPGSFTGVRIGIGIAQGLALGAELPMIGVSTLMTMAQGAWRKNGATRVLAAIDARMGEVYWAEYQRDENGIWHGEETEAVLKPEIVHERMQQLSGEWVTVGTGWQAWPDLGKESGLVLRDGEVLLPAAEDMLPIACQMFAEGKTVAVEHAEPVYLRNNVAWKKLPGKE

Sequence of overall reaction (TsaC, TsaB, TsaD and TsaE) (P76256 whole entry, one chain of several): as the sequence (P76256 whole entry, chain 2 of 2, further chain) above
Sequence of overall reaction (TsaC, TsaB, TsaD and TsaE) (P05852 whole entry, one chain of several): as the sequence (P05852 whole entry, chain 1 of 2) above
Sequence of EcTsaBDE (P05852 whole entry): as the sequence (P05852 whole entry, chain 1 of 2) above
Sequence of EcTsaBDE (P76256 whole entry partner): as the sequence (P76256 whole entry, chain 2 of 2, further chain) above

## CCC(O)[C@H](N)C(=O)O (mixture of isomers) [hNV, (±)-3-hydroxynorvaline]
[1]
  Km: 500 µM

## NC(=O)OP(=O)(O)O [CP, carbamoyl phosphate]
[2]
  Km: 4 to 10 µM

## Nc1ncnc2c1ncn2[C@@H]1O[C@H](COP(=O)(O)OC(=O)N[C@@H](CO)C(=O)O)[C@@H](O)[C@H]1O [SC-AMP, serine analog of TC-AMP (L-serylcarbamoyl-adenylate)]
[3]
  IC50: 9.3 ± 1.2 µM

## Nc1ncnc2c1ncn2[C@@H]1O[C@H](COP(=O)(O)OP(=O)(O)OP(=O)(O)O)[C@@H](O)[C@H]1O [ATP]
[1]; at 5 mM ATP
  reduction in the Vmax (substrate inhibition): 50%
[1]; at 10 mM ATP
  reduction in the Vmax (substrate inhibition): 90%
[1]; calculated for observed substrate inhibition, fit to Equation 3
  Kis (substrate inhibition), overall reaction: 2200 µM
[1]
  k cat, overall reaction: 0.00667 ± 0.0067 s⁻¹
[4]
  fold lower turnover of t^6A formation than ATPase activity: ~80 fold
[4]; 14 μM vs 0.64 mM
  fold lower Km for t^6A second step than Km for ATPase activity: 40 fold
[4]; TC-AMP 10 μM, fit to Equation 3
  Kis, second step with TC-AMP as substrate: 1.8 mM
[4]; TC-AMP 10 μM, calculated for observed substrate inhibition
  Kis (substrate inhibition), TsaBDE reaction: 1800 µM
[4]; named ligand as variable substrate
  k cat, TsaBDE reaction: 0.002 ± 0.0017 s⁻¹
[5]
  K m, TsaC reaction: 130 ± 10 µM
  k cat, TsaC reaction: 0.132 ± 0.0033 s⁻¹
[6]
  Km: 640 µM

## EcTsaC (Escherichia coli K-12)
[7]
  Km: 1770 ± 260 µM
  kcat: 0.15 ± 0.00667 s⁻¹
[8]
  Km: 130 ± 10 µM
  kcat: 0.132 ± 0.00333 s⁻¹

## Nc1ncnc2c1ncn2[C@@H]1O[C@H](COP(=O)(O)O)[C@@H](O)[C@H]1O [5′-AMP, adenosine 5'-monophosphate]
[3]
  IC50: 113 ± 10 µM

## C[C@@H](O)[C@H](N)C(=O)O [L-Thr, L-threonine]
[1]
  k cat, overall reaction: 0.007 ± 0.00033 s⁻¹
  Km: 590 ± 90 µM
[5]
  K m, TsaC reaction: 1770 ± 260 µM
  k cat, TsaC reaction: 0.15 ± 0.0067 s⁻¹

## Nc1ncnc2c1ncn2[C@@H]1O[C@H](COP(=O)(O)OP(=O)(O)O)[C@@H](O)[C@H]1O [5′-ADP, adenosine 5'-diphosphate]
[3]
  IC50: 160 ± 20 µM

## Escherichia coli TsaE (from UniProt P0AF67 1-153) (enzyme; other documents disagree on this pair)
[9]
  Kd: 2.2 µM
